These results are taken from ChEMBL document CHEMBL4513216, “Probing the Open Global Health Chemical Diversity Library for Multistage-Active Starting Points for Next-Generation Antimalarials” (ACS Infect Dis, 2020).

The data set can be described thus: Toxicity liver stage against HepG2, at 10uM. The data set is classed as cell-based. Further details: test concentration 10 uM, cell line HepG2-A16-CD81EGFP. The conditions noted are these: human, HepG2-A16-CD81EGFP cells; read-out: INHIBITION
The gist of the method: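 Uninfected HepG2-A16-CD81EGFP cells, 3 × 10^3 per well, 1536-well, plated on prespotted compound at 10 μM final, parasite-free screening media added to match infected plates; puromycin 10 μM positive, DMSO 0.5% negative; run in parallel with 48 h PbLuc assay at 37 °C, 5% CO2; viability by CellTiter-Glo luminescence, normalized to controls.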
Consider `c1cn2c(n1)CO[C@@H](CNCc1ccc3c(c1)OCO3)C2`, for which the cytotoxicity at 10 µM is 2%.

Consider `CC(=O)N1C[C@@H](F)[C@@H](OCc2nc3ccccc3o2)C1`, for which the cytotoxicity at 10 µM is -1.34%.

As to `O=C(O)Cn1ccc(=O)c2ccccc21`, the cytotoxicity at 10 µM was -9.24%.

In the case of `CSCCC(Nc1nc(C)cc(C)n1)C(=O)NC1CC1` (stereo unspecified), the cytotoxicity at 10 µM is -15.3%.

Regarding `Cc1cnc(CNC(=O)C[C@@H]2COC[C@H]3CN(C4CCC4)C[C@@H]23)cn1`, the cytotoxicity at 10 µM is -10.6%.

On to `O=C1NCCO[C@H]2CN(C(=O)CCc3ccccc3Cl)CC[C@@H]12`, for which the cytotoxicity at 10 µM was found to be 1.96%.

In the case of `O=c1ccc2c(n1Cc1ccncc1)CCN(C1CCOC1)CC2` (stereo unspecified), the cytotoxicity at 10 µM is -1.31%.

As to `COCC1CN(CC2CCOCC2)Cc2cn(CC3CCCC3)nc21` (stereo unspecified), the cytotoxicity at 10 µM stood at 5.19%.

Take `CO[C@@H]1CC[C@H]2[C@H]1OCCN2S(=O)(=O)C1CC1`: the cytotoxicity at 10 µM was determined as 2.6%.

With `Cc1ncnc2c1CCN(C(=O)c1ccoc1)CC2`, the cytotoxicity at 10 µM amounted to 6.73%.

Turning to `Cc1sc(NC(=O)CN(C)S(C)(=O)=O)c(C#N)c1C`, the cytotoxicity at 10 µM stood at 4.7%.

As for `CC1CCN(C(=O)c2ccn(COc3ccccc3)n2)CC1`, the cytotoxicity at 10 µM is -0.107%.

On to `COC(=O)c1c(Cl)c(C)nc2onc(C)c12`, for which the cytotoxicity at 10 µM is -0.895%.

With `CN(C)C(=O)CNC(=O)CCn1ncc2c(Cl)cccc21`, the cytotoxicity at 10 µM is -4.84%.

Turning to `CS(=O)(=O)c1cnc(N2CCCC2)nc1C1CCN(C(=O)C2CC2)CC1`, the cytotoxicity at 10 µM was 1.45%.

For the molecule `O=C(c1cscn1)N1CCc2[nH]nc(Nc3ccccc3)c2C1`, the cytotoxicity at 10 µM is 7.82%.

For the molecule `CC(C)NC(=O)C1CCc2nnc(C(C)(C)C)n21` (stereo unspecified), the cytotoxicity at 10 µM is 2.74%.

Take `Cc1cc(C)c(CNC(=O)NC2CCN(C(=O)C(C)C)CC2)c(C)c1`: the cytotoxicity at 10 µM turned out to be 9.46%.

For `CC(C)(CO)N1CCN(S(=O)(=O)CCCF)CC1`, the cytotoxicity at 10 µM was -4.3%.

Consider `CC(C#N)CNC(=O)Nc1ccc(Br)cc1` (stereo unspecified), for which the cytotoxicity at 10 µM was found to be 1.44%.

Take `CCOc1ccc(NCc2cnc(N3CCN(C)CC3)nc2)cn1`: the cytotoxicity at 10 µM is -0.512%.

With `O=C(NCCN1CCCCCC1=O)Nc1cccnc1-n1cccn1`, the cytotoxicity at 10 µM was -1.73%.

`CCC(NC(=O)c1ccc(COC)o1)c1nc(C(F)(F)F)cs1` (stereo unspecified): the cytotoxicity at 10 µM came to 2.91%.

For `CNC(=O)CN1CCC(CN(C)Cc2ccc(C)cc2C)CC1`, the cytotoxicity at 10 µM stood at 4%.

As to `COC(=O)CCN(CC1CCCO1)C(=O)CCc1ccc(OC)cc1` (stereo unspecified), the cytotoxicity at 10 µM was found to be 7.39%.

With `CC(=O)NC1(C(=O)N2CCCN(c3cccnn3)CC2)CCCCC1`, the cytotoxicity at 10 µM amounted to 8.15%.

`Cc1nc(CN2CCN(C(=O)C(C(C)C)n3cncn3)CC2)cs1` (stereo unspecified): the cytotoxicity at 10 µM is -1.29%.

Turning to `COc1ccc(OCCN(C)C(=O)c2ccc(OC)cc2O)cc1`, the cytotoxicity at 10 µM is -143%.

On to `N#Cc1cccnc1NCc1ccc(S(=O)(=O)NC2CC2)cc1`, for which the cytotoxicity at 10 µM turned out to be 6.25%.

Regarding `O=S(=O)(Nc1cn[nH]c1)c1ccc(Br)c(F)c1`, the cytotoxicity at 10 µM turned out to be 0.462%.

`NC(=O)CCN1C(=O)CC(Cc2ccc(F)cc2)C1=O` (stereo unspecified): the cytotoxicity at 10 µM was -4.89%.

As for `N#CC(NC(=O)CCC(=O)NC1CCCC1)c1ccc(F)cc1F` (stereo unspecified), the cytotoxicity at 10 µM was determined as 6.75%.

For `OCC(O)CSCc1ccc(F)cc1Cl` (stereo unspecified), the cytotoxicity at 10 µM is -138%.

Turning to `Cc1cnn(-c2ccc(C(=O)N3CCN(C)CC3C)cc2)c1` (stereo unspecified), the cytotoxicity at 10 µM is 5.16%.

Turning to `CCCc1nc(CNC2(c3nccs3)CCCC2)cs1`, the cytotoxicity at 10 µM was determined as 2.63%.

For `CN(Cc1nnc(-c2cccs2)o1)C(C(N)=O)c1cccc(F)c1` (stereo unspecified), the cytotoxicity at 10 µM stood at 13.7%.

With `CC(C)C1CN(C(=O)Nc2cnn(CC(F)F)c2)CCO1` (stereo unspecified), the cytotoxicity at 10 µM was 8.52%.

For the molecule `O=S(=O)(CC1CCCO1)Nc1cc(Cl)ccc1-n1cccn1` (stereo unspecified), the cytotoxicity at 10 µM worked out at 3.55%.

For `CC(C)(C)C(=O)NCCC(=O)NS(=O)(=O)c1ccc2c(c1)OCCO2`, the cytotoxicity at 10 µM is -3.81%.

In the case of `O=C1CCCCN1CCc1nc(C2(c3ccc(F)cc3)CCOC2)no1` (stereo unspecified), the cytotoxicity at 10 µM stood at 3.82%.

Consider `CC(=O)NCCNC(=O)C(c1ccccc1C)N(C)C` (stereo unspecified), for which the cytotoxicity at 10 µM is 10.6%.

Take `CC(C)N(CCO)C(=O)c1cc(COc2ccc3c(c2)CCCC3)on1`: the cytotoxicity at 10 µM was -135%.

As to `COc1ccc(C(=O)N2C[C@@H](O)[C@H](NCCc3ncccc3C)C2)cc1`, the cytotoxicity at 10 µM was -3.71%.

Take `O=C(CCCN1CCCCC1)N1CCN(C(=O)c2nc[nH]n2)CC1`: the cytotoxicity at 10 µM amounted to 7.81%.

With `O=C(O)CCc1cc2n(n1)CCN(Cc1ccc3[nH]ccc3c1)C2`, the cytotoxicity at 10 µM was -2.32%.

Consider `C[C@H](N)C(=O)N1CCC(c2[nH]ncc2-c2ccccc2)CC1`, for which the cytotoxicity at 10 µM is 2.4%.

Consider `CCN(Cc1cnn(C)c1)C[C@H]1CC[C@@H](Cc2cccc(C#N)c2)O1`, for which the cytotoxicity at 10 µM worked out at 0.194%.

As to `CCCn1cc(C(=O)NCCc2ccc3c(c2)OCO3)c(C)n1`, the cytotoxicity at 10 µM is 96.3%.

As for `CC(C)c1nc(CN2CCOC(Cn3cncn3)C2)no1` (stereo unspecified), the cytotoxicity at 10 µM amounted to 1.01%.

Regarding `COc1cc(CNC(=O)N(Cc2ccc(F)cc2F)C2CC2)ccn1`, the cytotoxicity at 10 µM was -9.17%.

For the molecule `CCCN(C)CCC(=O)N1CCCC1Cn1cccn1` (stereo unspecified), the cytotoxicity at 10 µM is -16.9%.

Consider `CC(NC(=O)N1CCN(c2nccs2)CC1)c1nncn1C` (stereo unspecified), for which the cytotoxicity at 10 µM is -13.1%.

As for `Cc1cnn(CCNCc2ccccc2OCc2ccncc2)c1`, the cytotoxicity at 10 µM was -16.1%.

As for `Cc1cnn(CCNCc2ccccc2OCc2ccccn2)c1`, the cytotoxicity at 10 µM is 3.03%.

Take `Cc1ccc(F)c(C(=O)N2CCC(Nc3ccc(C)nn3)CC2)c1`: the cytotoxicity at 10 µM was -3.78%.

As for `CCOc1ccccc1OC1CCN(C(=O)c2ccc(=O)[nH]n2)CC1`, the cytotoxicity at 10 µM is -8.7%.

As for `O=C(CN1CCCCC1)N1CCC(c2cc(=O)n3c(n2)CCCCC3)C1` (stereo unspecified), the cytotoxicity at 10 µM is -32.5%.

`O=S(=O)(NC[C@]12COC[C@H]1CN(c1ncc(F)cn1)C2)C1CC1`: the cytotoxicity at 10 µM was -128%.

As for `Cc1cnc(N2CC[C@@H]3CN(Cc4ccncc4)CCO[C@@H]3C2)nc1`, the cytotoxicity at 10 µM was 3.23%.

For the molecule `c1cnc(N2CCO[C@H]3CN(Cc4cc[nH]n4)C[C@H]32)cn1`, the cytotoxicity at 10 µM came out at 9.07%.

As to `CNC(=O)C1CNCCN1C(=O)c1ccc(C(F)(F)F)nc1C` (stereo unspecified), the cytotoxicity at 10 µM was -4.7%.

With `O=C(c1nc2c(o1)CN(CC1CCC1)C2)N1CCCC1`, the cytotoxicity at 10 µM was -131%.

For the molecule `O=C(c1cnccn1)N1CCCC2(CCN(Cc3ccsc3)C2)C1` (stereo unspecified), the cytotoxicity at 10 µM is -2.27%.

`CNC(=O)[C@H]1C[C@@H]2CN(S(=O)(=O)Cc3ccccc3)C[C@@H]2N1C`: the cytotoxicity at 10 µM is -5.06%.

As to `CN(C)C(=O)N[C@@H]1CN(Cc2ccc3c(c2)OCO3)[C@@H]2CCCO[C@@H]21`, the cytotoxicity at 10 µM is -6.93%.

Take `Cc1nc(CN2CCOCC23CCN(c2ccc(C#N)cc2)CC3)cs1`: the cytotoxicity at 10 µM is -13.8%.

`CN1CCOCC12CCN(c1ccc(C#N)cc1)CC2`: the cytotoxicity at 10 µM was -4.23%.

For `COCCN1CCc2ccc(=O)n(Cc3csc(C)n3)c2CC1`, the cytotoxicity at 10 µM came to 4.68%.

In the case of `COCCN1C[C@@H]2CCCO[C@@H]2[C@H](N(C)Cc2ccco2)C1`, the cytotoxicity at 10 µM was -0.388%.

For the molecule `CNc1nc2cn(CCc3ccc(Cl)cc3)c(=O)c-2c[nH]1`, the cytotoxicity at 10 µM was 5.2%.

On to `Cc1nnsc1CN1C[C@@H]2CC[C@H]1CN(Cc1ccccn1)C2`, for which the cytotoxicity at 10 µM is -3.56%.
